In brackets after ≈: the same amount, converted by molar mass.
Tests used:
[1] = system: Jurkat; assay: Growth inhibition of human Jurkat cells at 50 ug/mL; type: functional
[2] = system: Jurkat; assay: Cytotoxicity against human Jurkat cells in presence and relative to TRAIL; type: functional, cell-based
Summary of the method: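 Jurkat cell proliferation test run with each isolate in combination with TRAIL, to measure enhancement of TRAIL cytotoxicity; values expressed relative to the cell proliferation rate at 0.125.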

[3] = system: Jurkat; assay: Growth inhibition of human Jurkat cells; type: functional, cell-based
[4] = system: Jurkat; assay: Cytotoxicity against human Jurkat cells in presence and relative to TRAIL at 50 ug/mL; type: functional
Summary of the method: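 Proliferation assay in Jurkat cells exposed to each isolated alkaloid together with TRAIL. Results are expressed relative to the cell proliferation rate at […].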

Molecule `CO[C@H]1C=CC2=CC(=O)N3CCc4cc5c(cc4[C@]23C1)OCO5` has an inhibition at 50 µg/mL [1] of 37%, an IC50 [2] of 22 µg/mL (≈ 70.7 µM) and an IC50 [3] greater than 50 µg/mL.

Work on `COc1cc2c(cc1O)CC[N+]1([O-])CC=C3C=C[C@H](OC)C[C@]321` (stereo not given in full) yielded an inhibition at 50 µg/mL [1] of 2.4%, an inhibition at 50 µg/mL [4] of 18.9% and an IC50 [2] greater than 50 µg/mL. For the same molecule, the IC50 [3] was greater than 50 µg/mL.

Molecule `O=c1cc(-c2ccc(O)cc2)oc2cc(O)cc(O)c12` [APIGENIN] has an IC50 [2] of 6.7 µg/mL (≈ 24.8 µM) and an IC50 [3] of 30 µg/mL (≈ 111 µM).

`COC(=O)c1cc2c(cn1)CCN1CC=C3C=C[C@H](OC)C[C@]321` [ERYMELANTHINE] was tested, and the inhibition at 50 µg/mL [1] was 1.1%, the inhibition at 50 µg/mL [4] was 24.2% and the IC50 [2] was greater than 50 µg/mL. For the same molecule, the IC50 [3] was greater than 50 µg/mL.

`COc1cc2c(cc1O)CCN1CC=C3C=C[C@H](OC)C[C@]321` [ERYSODINE] gave an IC50 [2] of 4.9 µg/mL (≈ 16.4 µM) and an IC50 [3] of 10.8 µg/mL (≈ 36.1 µM).

With `COc1cc2c(cc1OC)[C@]13C[C@@H](OC)C=CC1=CCN3CC2` [ERYSOTRINE] the inhibition at 50 µg/mL [1] was 45%, the IC50 [2] was 7.2 µg/mL (≈ 23 µM) and the IC50 [3] was greater than 50 µg/mL.

Work on `COc1cc2c(cc1O)[C@]13C[C@@H](OC)C=CC1=CCN3CC2` [ERYSOVINE] yielded an IC50 [2] of 14.2 µg/mL (≈ 47.4 µM) and an IC50 [3] of 24 µg/mL (≈ 80.2 µM).

`CO[C@H]1C=CC2=CCN3CCc4cc5c(cc4[C@]23C1)OCO5` [ERYTHRALINE] showed an IC50 [2] of 5 µg/mL (≈ 16.8 µM) and an IC50 [3] of 23 µg/mL (≈ 77.3 µM).

`COc1cc2c(cc1O[C@@H]1O[C@H](CO)[C@@H](O)[C@H](O)[C@H]1O)CCN1CC=C3C=C[C@H](OC)C[C@]321` [GRYCOERYSODINE] gave an inhibition at 50 µg/mL [1] of 4.7%, an IC50 [2] of 44 µg/mL (≈ 95.3 µM) and an IC50 [3] greater than 50 µg/mL.

For `C[N+](C)(C)[C@H](Cc1c[nH]c2ccccc12)C(=O)[O-]` [HYPAPHORINE], the inhibition at 50 µg/mL [1] was 5.8%, the inhibition at 50 µg/mL [4] was 20% and the IC50 [2] was greater than 50 µg/mL. For the same molecule, the IC50 [3] was greater than 50 µg/mL.

For `CC[C@]1(O)C[C@H]2CN(CCc3c([nH]c4ccccc34)[C@@](C(=O)OC)(c3cc4c(cc3OC)N(C=O)[C@H]3[C@@](O)(C(=O)OC)[C@H](OC(C)=O)[C@]5(CC)C=CCN6CC[C@]43[C@@H]65)C2)C1` [VINCRISTINE], the IC50 [3] was 0.0031 µg/mL (≈ 0.00376 µM).

Reference: ChEMBL document CHEMBL1139285, “TRAIL-enhancing activity of Erythrinan alkaloids from Erythrina velutina” (Bioorg Med Chem Lett, 2009)
